The text below walks through data of ChEMBL document CHEMBL5390224, “Design, synthesis, and biological evaluation of a novel series of 1,2,4-oxadiazole inhibitors of SLACK potassium channels: Identification of in vitro tool VU0935685” (Bioorg Med Chem, 2023).

Common to all, as to format: cell-based
In experiment [1] the test system is HEK293. Description: Inhibition of wild-type human SLACK expressed in HEK293 cells assessed as efficacy at 30 uM by thallium flux assay relative to control. The gist of the method:
(§1)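 Stable monoclonal HEK293 lines (WT or A934T SLACK) plated 20,000 cells/well; loaded 1 h at room temperature with Thallo-AM dye, 1.25 mM probenecid, masking dye, 0.3% Pluronic F-127 in buffer with 2.7 mM RbCl, pH 7.3. Compound preincubated 120 s, then Tl2SO4 stimulus (2.5 mM); fluorescence read 120 s. Concentration–response 1.5 nM–30 μM in half-log steps, ≥3 replicate wells.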

Experiment [2] relates to HEK293. Description: Inhibition of wild-type human SLACK expressed in HEK293 cells by thallium flux assay. In a few lines:
as §1

The test system of experiment [3] is HEK293. Description: Activation of wild-type human SLACK expressed in HEK293 cells assessed as efficacy at 30 uM by thallium flux assay relative to control.
The test system of experiment [4] is CHO. Nature of the experiment: Inhibition of wild-type human SLACK expressed in CHO cells assessed as efficacy at 30 uM by whole cell voltage clamp electrophysiology assay. The note with it: Cricetulus griseus.
The nature of experiment [5]: Inhibition of wild-type human SLACK expressed in CHO cells by whole cell voltage clamp electrophysiology assay. The note with it: Cricetulus griseus. In a few lines:
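Automated whole-cell patch clamp at room temperature. External (mM): NaCl 105, KCl 4, MgCl2 1, CaCl2 5, HEPES 10, NMDG-Cl 40, pH 7.4. Internal: NaCl 70, KF 70, KCl 10, EGTA 5, HEPES 5, pH 7.2. Concentrations 0.125–30 μM in half-log steps, ≥3 cells per series.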

Each structure is given as a SMILES string. Active and inactive are the calls of the source. The rule behind the calls is not given here.

`Cc1ccc(S(=O)(=O)N2CC(c3nc(-c4ccsc4)no3)C2)cc1`: the Efficacy entry in experiment [1] was “inactive”. In experiment [2], the inhibition result is “inactive”.

As to `O=S(=O)(c1ccc(C(F)(F)F)cc1)N1CC(c2nc(-c3ccsc3)no2)C1`, in experiment [1], the Efficacy result is “inactive”. In addition, the inhibition result in experiment [2] was “inactive”. With `CCOc1ccccc1S(=O)(=O)N1CC(c2cc(-c3ccc(F)cc3)on2)C1`, the Efficacy entry in experiment [1] was “inactive”. For the same compound, the inhibition result in experiment [2] was “inactive”.

Regarding `CCOc1ccccc1S(=O)(=O)N1CC(c2nc(-c3ccc(F)cn3)no2)C1`, the Efficacy entry in experiment [1] was “inactive”. The inhibition entry in experiment [2] was “inactive”. As for `O=S(=O)(c1ccc(Cl)cc1)N1CC(c2nc(-c3ccsc3)no2)C1`, in experiment [1], the Efficacy result is “inactive”. For the same compound, the inhibition entry in experiment [2] was “inactive”. Regarding `CCOc1ccccc1S(=O)(=O)C1CN(c2nc(-c3ccc(F)cc3)no2)C1`, the Efficacy in experiment [1] worked out at 24%. For `CCOc1ccccc1S(=O)(=O)N1CC(c2cn(-c3ccc(F)cc3)nn2)C1`, the Efficacy in experiment [3] (filed as activator) was 41%. For `CCNc1ccccc1S(=O)(=O)N1CC(c2nc(-c3ccsc3)no2)C1`, the Efficacy result in experiment [1] is “inactive”. Besides, the inhibition result in experiment [2] was “inactive”. Turning to `Cc1nc2c(S(=O)(=O)N3CC(c4nc(-c5ccc(F)cc5)no4)C3)cccn2n1`, the Efficacy in experiment [3] stood at 16%. Take `O=S(=O)(c1ccccc1OC1CCCC1)N1CC(c2nc(-c3ccc(F)cc3)no2)C1`: the Efficacy in experiment [1] worked out at 93%. Consider `CCOc1ccccc1S(=O)(=O)N1CC(c2nnc(-c3ccc(F)cc3)o2)C1`, for which the Efficacy in experiment [3] was below 10%. Take `CCOc1ccccc1S(=O)(=O)N1CC(c2nc(-c3ccc(C)cc3)no2)C1`: the Efficacy entry in experiment [1] was “inactive”. The inhibition result in experiment [2] is “inactive”. As for `CCOc1ccccc1S(=O)(=O)N1CC(c2nc(-c3nccs3)no2)C1`, the Efficacy entry in experiment [1] was “inactive”. The inhibition result in experiment [2] is “inactive”. With `CCOc1ccccc1OC(=O)N1CC(c2nc(-c3ccsc3)no2)C1`, in experiment [3] (filed as activator), the Efficacy is 50%.

On to `CCOc1ccccc1S(=O)(=O)N1CC(c2noc(-c3ccc(F)cc3)n2)C1`, for which, in experiment [1], the Efficacy turned out to be 45%. On to `CCOc1ccccc1NC(=O)N1CC(c2nc(-c3ccsc3)no2)C1`, for which the Efficacy in experiment [3] was below 10%. Take `O=S(=O)(c1cccc(F)c1)N1CC(c2nc(-c3ccsc3)no2)C1`: the Efficacy in experiment [3] came to 24%. In the case of `CCOc1ccccc1CC(=O)N1CC(c2nc(-c3ccsc3)no2)C1`, in experiment [3], the Efficacy turned out to be 37%. With `O=S(=O)(c1ccc(F)cc1)N1CC(c2nc(-c3ccsc3)no2)C1`, the Efficacy result in experiment [1] was “inactive”. Further, the inhibition result in experiment [2] was “inactive”. Consider `CCOc1ccccc1C(C)N1CC(c2nc(-c3ccsc3)no2)C1` (stereo not given), for which the Efficacy in experiment [3] is below 10%. With `CCOc1ccccc1S(=O)(=O)N1CC(c2nc(-c3cccc(C)c3)no2)C1`, in experiment [1], the Efficacy is below 10%. As to `O=S(=O)(c1ccccc1OCC1CC1)N1CC(c2nc(-c3ccc(F)cc3)no2)C1`, in experiment [1], the Efficacy was 95%. Consider `CCOc1ccccc1S(=O)(=O)N1CC(c2nc(-c3cccc(OC)c3)no2)C1`, for which the Efficacy in experiment [3] is below 10%. Still for that read-out and setting: with `CCOc1ccccc1S(=O)(=O)N1CC(c2nc(-c3ccc(F)cc3)c[nH]2)C1` the figure was 34%. As for `CCOc1ccccc1S(=O)(=O)c1ccc(-c2nc(-c3ccc(F)cc3)no2)cc1`, the Efficacy entry in experiment [1] is “inactive”. The inhibition entry in experiment [2] was “inactive”. Consider `O=S(=O)(c1cccc2ccoc12)N1CC(c2nc(-c3ccc(F)cc3)no2)C1`, for which, in experiment [3], the Efficacy was 37%. Take `Cc1nnc2c(S(=O)(=O)N3CC(c4nc(-c5ccc(F)cc5)no4)C3)cccn12`: the Efficacy entry in experiment [1] was “inactive”. The inhibition result in experiment [2] was “inactive”. As for `CCOc1ccccc1S(=O)(=O)N1CC(c2nc(-c3ccncc3)no2)C1`, the Efficacy entry in experiment [1] is “inactive”. In addition, the inhibition result in experiment [2] is “inactive”.

Take `CCOc1ccccc1S(=O)(=O)N1CC(c2ncc(-c3ccc(F)cc3)o2)C1`: the Efficacy in experiment [3] worked out at 37%. On to `CCOc1ccccc1S(=O)(=O)N1CC(c2nc(-c3cccnc3)no2)C1`, for which the Efficacy result in experiment [1] is “inactive”. Further, in experiment [2], the inhibition result was “inactive”. For `COc1cccc(S(=O)(=O)N2CC(c3nc(-c4ccsc4)no3)C2)c1`, the Efficacy entry in experiment [1] was “inactive”. The inhibition result in experiment [2] is “inactive”. On to `CCOc1ccccc1S(=O)(=O)N1CC(c2nnc(-c3ccc(F)cc3)[nH]2)C1`, for which the Efficacy in experiment [3] turned out to be 31%. For the compound `CCOc1ccccc1S(=O)(=O)N1CC(c2nc(-c3ncccn3)no2)C1`, the Efficacy entry in experiment [1] was “inactive”. For the same compound, in experiment [2], the inhibition entry is “inactive”. On to `O=S(=O)(c1cccn2ccnc12)N1CC(c2nc(-c3ccc(F)cc3)no2)C1`, for which the Efficacy in experiment [3] (filed as activator) was 48%. As for `CCOc1ccccc1CN1CC(c2nc(-c3ccsc3)no2)C1`, the Efficacy in experiment [3] turned out to be 31%.

Turning to `O=S(=O)(c1cccc(C(F)(F)F)c1)N1CC(c2nc(-c3ccsc3)no2)C1`, in experiment [3] (filed as activator), the Efficacy was 61%. For `O=S(=O)(c1cccn2ncnc12)N1CC(c2nc(-c3ccc(F)cc3)no2)C1`, in experiment [3], the Efficacy worked out at 16%. As for `Cc1cn2cccc(S(=O)(=O)N3CC(c4nc(-c5ccc(F)cc5)no4)C3)c2n1`, the Efficacy in experiment [3] came out at 19%.

As to `CCOc1ccccc1S(=O)(=O)N1CC(F)(c2nc(-c3ccc(F)cc3)no2)C1`, in experiment [1], the Efficacy came out at 98%. In the case of `O=S(=O)(c1ccccc1C(F)(F)F)N1CC(c2nc(-c3ccsc3)no2)C1`, the Efficacy in experiment [3] stood at 36%. For `O=S(=O)(c1cccc(Cl)c1)N1CC(c2nc(-c3ccsc3)no2)C1`, the Efficacy entry in experiment [1] was “inactive”. In experiment [2], the inhibition result was “inactive”. For the compound `CCOc1ccccc1S(=O)(=O)N1CC(c2cc(-c3ccc(F)cc3)n[nH]2)C1`, in experiment [3], the Efficacy was 24%. As for `CCOc1ccccc1S(=O)(=O)N1CC(c2nc(-c3ccc(Cl)cc3)no2)C1`, the Efficacy in experiment [1] was 94%. With `CCOc1ccccc1S(=O)(=O)N1CC(c2nc(-c3ccc(F)cc3)cn2C)C1`, the Efficacy in experiment [1] was found to be 47%. Regarding `CCOc1ccccc1S(=O)(=O)N1CC(c2nc(-c3ccccc3C)no2)C1`, the Efficacy in experiment [3] was below 10%. `CCOc1ccccc1S(=O)(=O)N1CC(c2nc(-c3ccccc3F)no2)C1`: the Efficacy in experiment [1] turned out to be 88%. What is called IC50 is the concentration at which inhibition is half-maximal. On to `COc1ccc(Cl)cc1NC(=O)CN1CCN(S(=O)(=O)N2CCC(C)CC2)CC1`, for which, in experiment [4], the Efficacy was determined as 95%. Moreover, the midpoint of inhibition in experiment [5], the IC50, lay at 2280 nM.

With `CCOc1ccccc1S(=O)(=O)N1CC(c2nc(-c3ccco3)no2)C1`, the Efficacy in experiment [1] was 44%. With `CCOc1ccccc1S(=O)(=O)[C@H]1C[C@@H](c2nc(-c3ccc(F)cc3)no2)C1`, the Efficacy result in experiment [1] is “inactive”. For the same compound, the inhibition entry in experiment [2] is “inactive”. Turning to `CCOc1ccccc1S(=O)(=O)N1CC(c2nc(-c3cccc(F)c3)no2)C1`, in experiment [1], the Efficacy entry was “inactive”. In addition, the inhibition result in experiment [2] was “inactive”. In the case of `O=S(=O)(c1ccccc1OCC1CCC1)N1CC(c2nc(-c3ccc(F)cc3)no2)C1`, in experiment [1], the Efficacy was 88%.

Turning to `CCOc1ccccc1S(=O)(=O)N1CC(c2nc(-c3ccccc3)no2)C1`, the Efficacy in experiment [1] was 51%. Same read-out and setting: the result for `O=S(=O)(c1ccccc1N1CCCCC1)N1CC(c2nc(-c3ccc(F)cc3)no2)C1` reads 28%. On to `O=S(=O)(c1cccn2cnnc12)N1CC(c2nc(-c3ccc(F)cc3)no2)C1`, for which the Efficacy in experiment [3] is 14%. Regarding `CCOc1ccccc1S(=O)(=O)[C@H]1C[C@H](c2nc(-c3ccc(F)cc3)no2)C1`, the Efficacy in experiment [1] turned out to be 52%.

Consider `O=S(=O)(c1ccccc1Cl)N1CC(c2nc(-c3ccsc3)no2)C1`, for which, in experiment [3] (filed as activator), the Efficacy came out at 47%. As for `CCOc1ccccc1S(=O)(=O)N1CC(c2nc(-c3cccc(Cl)c3)no2)C1`, the Efficacy entry in experiment [1] was “inactive”. Besides, the inhibition result in experiment [2] was “inactive”. With `CCOc1ccccc1S(=O)(=O)N1CC(c2nc(-c3ccccc3OC)no2)C1`, in experiment [3], the Efficacy is 18%. In the case of `CCOc1ccccc1S(=O)(=O)N1CC(c2nc(-c3ccccc3C(F)(F)F)no2)C1`, the Efficacy in experiment [3] (filed as activator) turned out to be 66%. Regarding `CCOc1ccccc1C(=O)N1CC(c2nc(-c3ccsc3)no2)C1`, in experiment [3], the Efficacy is 18%. As to `CCOc1ncccc1S(=O)(=O)N1CC(c2nc(-c3ccc(F)cc3)no2)C1`, the Efficacy in experiment [1] amounted to 46%. Same read-out and setting: the result for `O=S(=O)(c1ccccc1N1CCCC1)N1CC(c2nc(-c3ccc(F)cc3)no2)C1` reads 92%; that for `CCOc1ccccc1S(=O)(=O)N1CC(c2nc(-c3ccccc3Cl)no2)C1`, 81%. For `CCOc1ccccc1S(=O)(=O)N1CC(c2nc(-c3ccccn3)no2)C1`, in experiment [1], the Efficacy entry was “inactive”. Also, the inhibition result in experiment [2] was “inactive”. As to `CCOc1ccccc1S(=O)(=O)N1CC(c2cc(-c3ccc(F)cc3)no2)C1`, the Efficacy result in experiment [1] is “inactive”. Besides, the inhibition result in experiment [2] was “inactive”. Turning to `CCCc1ccccc1S(=O)(=O)N1CC(c2nc(-c3ccsc3)no2)C1`, in experiment [1], the Efficacy came out at 79%. The same measure, in the same setting: with `CCOc1ccccc1S(=O)(=O)N1CC(c2nc(-c3cccc(C(F)(F)F)c3)no2)C1` the figure was 48%. As for `CCCCOc1ccccc1S(=O)(=O)N1CC(c2nc(-c3ccsc3)no2)C1`, the Efficacy entry in experiment [1] was “inactive”. In addition, the inhibition entry in experiment [2] was “inactive”. Turning to `CCOc1ccccc1S(=O)(=O)N1CC(C)(c2nc(-c3ccc(F)cc3)no2)C1`, in experiment [3], the Efficacy is 14%.

As for `O=S(=O)(c1ccccc1F)N1CC(c2nc(-c3ccsc3)no2)C1`, the Efficacy in experiment [3] stood at 30%. Still for that read-out and setting: the result for `Cc1cccc(S(=O)(=O)N2CC(c3nc(-c4ccsc4)no3)C2)c1` reads below 10%. `O=S(=O)(c1ccccc1OC1COC1)N1CC(c2nc(-c3ccc(F)cc3)no2)C1`: in experiment [3] (filed as activator), the Efficacy stood at 43%.
